# Screening results (PubChem)
# Only a selection was taken, and hits are over-represented in it overall.
# T cruzi growth-1: T. cruzi proliferation inhibition | T. cruzi beta-gal in NIH3T3, GalScreen luminescence, 90 h | inhibition, % at 8.34 µM | 5.9% of 77,000 active;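 active means mean inhibition above about 93%, with at least 55% of replicates each passing it, limit read from the data, passing the limit was not always enough; inconclusive means only one of those two conditions holds; inactive means neither condition holds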
# KDM4C inh: inhibitors of human demethylase GASC-1 KDM4C. Q9H3R0. GST-KDM4C 2-372, H3K9me3 peptide, LANCE TR-FRET. AID 720574. 0.15% of 96,000 active. inhibition, % at 12.5 µM;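 active means mean replicate inhibition above about 25%, with at least 55% of replicates also reaching it, limit read from the data, passing the limit was not always enough; inconclusive means only one of those two conditions met; inactive means neither condition met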
#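 Material: GST-tagged GASC-1 (JMJD2C) catalytic fragment, aa 2-372 / Quantity: enzyme final amount 10 nM / Medium: HEPES buffer, pH 7.5, plus ascorbate / Doses: one test concentration per compound / Incubation: 30 min reaction, 60 min detection, RT / Measured by: LANCE TR-FRET / Read-out: inhibition from TR-FRET ratio decrease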
# IDH1 R132H inh: inhibitors of human IDH1 R132H; O75874; IDH1 R132H reductase, diaphorase/resazurin fluorescence, 60 min; inhibition, % at 10 µM; 0.18% of 70,000 active; AID 624101; in the data active means inhibition above about 34%; inconclusive means no clear call, values can overlap the other calls; inactive means below about 11%;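 further: 0% = DMSO and 100% = no enzyme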
# Target sequence (O75874 whole entry R132H): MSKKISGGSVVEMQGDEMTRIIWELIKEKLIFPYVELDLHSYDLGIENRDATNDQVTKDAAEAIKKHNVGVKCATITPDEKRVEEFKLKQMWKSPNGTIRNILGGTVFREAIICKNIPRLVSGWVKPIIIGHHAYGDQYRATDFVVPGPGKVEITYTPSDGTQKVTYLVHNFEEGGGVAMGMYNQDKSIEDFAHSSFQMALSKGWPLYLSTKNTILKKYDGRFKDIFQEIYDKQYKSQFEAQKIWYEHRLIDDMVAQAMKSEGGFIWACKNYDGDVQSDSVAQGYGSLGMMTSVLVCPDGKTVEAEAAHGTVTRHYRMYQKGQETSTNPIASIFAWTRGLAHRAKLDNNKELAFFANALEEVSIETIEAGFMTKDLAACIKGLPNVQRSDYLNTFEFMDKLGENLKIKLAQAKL
# T cruzi growth-2: Trypanosoma cruzi proliferation inhibition; shares compounds with T cruzi growth-1; T. cruzi beta-gal in NIH3T3, GalScreen luminescence, 90 h; inhibition, % at 8.35 µM; 72% of 5,600 active;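 active means mean replicate inhibition above about 95% and at least 55% of replicates individually reaching it, limit read from the data; inconclusive means only one of the two criteria is met; inactive means neither criterion is met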
# T cruzi growth-3: blocks T. cruzi growth in NIH3T3 host cells. inhibition, % at 2.09 µM. 21% of 5,600 active. T. cruzi beta-gal in NIH3T3, GalScreen luminescence, 90 h. AID 651740. shares compounds with T cruzi growth-1;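 active means mean inhibition above about 95%, with at least 55% of replicates also reaching it, limit read from the data; inconclusive means meets just one of the two conditions; inactive means meets neither condition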;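 further: plate controls were neutral control median for no effect and positive control median for full effect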
# NIH3T3 tox: cytotoxicity in mouse NIH/3T3 fibroblasts. shares compounds with T cruzi growth-1. 14% of 5,600 active. cytotoxicity (signal decrease), % at 8.35 µM. NIH/3T3 viability, CellTiter-Glo ATP luminescence, 90 h;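 active means mean signal decrease across replicates above about 35% based on untreated-well scatter, with enough replicates individually passing, limit read from the data; inconclusive means no rule stated though some were filed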;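 further: 0% = median of neutral control wells and 100% = median of positive control wells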
# NIH3T3 tox 2: NIH/3T3 (mouse) viability loss; shares compounds with T cruzi growth-1; NIH/3T3 viability, CellTiter-Glo ATP luminescence, 90 h; inhibition, % at 24.9 µM; 56% of 5,600 active;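 active means mean loss of cell viability signal at or above a set limit, and enough replicates individually reaching it; inconclusive means meets only the mean limit or only the replicate share; inactive means meets neither condition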;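 further: 0% = median of neutral control wells and 100% = median of positive control wells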
# * marks the source's active call; other numbers are inactive results; ? = inconclusive; / = no result given.
SMILES,T cruzi growth-1,KDM4C inh,IDH1 R132H inh,T cruzi growth-2,T cruzi growth-3,NIH3T3 tox,NIH3T3 tox 2
C(#CCN1CCCC1)CN1CCCC1,/,/,1,/,/,/,/
CC(C)CC#Cc1ccc([C@@H]2[C@H](CO)N3CCCCN(C(=O)Cc4ccccn4)C[C@@H]23)cc1,97*,2,/,108*,73,15,104*
O=C(Cc1cccnc1)N1CCCCN2[C@@H](CO)[C@@H](c3ccc(C#CC4CCCC4)cc3)[C@@H]2C1,105*,0,/,?,-4,7,102*
O=C(Cc1ccccc1)N1C[C@H]2[C@@H](c3ccccc31)[C@@H](CO)N2Cc1ccccc1,42,0,/,/,/,/,/
O=C(Cc1cccnc1)N1CCCCN2[C@H](C1)[C@@H](c1ccc(C#CC3CC3)cc1)[C@@H]2CO,-155,/,/,/,/,/,/
COc1ccc(C#Cc2ccc([C@H]3[C@@H](CO)N4CCCCN(C(=O)Cc5ccccc5)C[C@H]34)cc2)cc1,77,-2,/,/,/,/,/
O=C(Cc1cccnc1)N1CCCCN2[C@@H](CO)[C@H](c3ccc(C#CC4CC4)cc3)[C@@H]2C1,108*,/,/,100*,51,20,20
C/C=C/c1ccc([C@H]2[C@H]3CN(C(=O)Cc4cccnc4)CCCCN3[C@H]2CO)cc1,3,0,/,/,/,/,/
COc1ccc(C#Cc2ccc([C@@H]3[C@@H](CO)N4CCCCN(C(=O)Cc5ccccc5)C[C@@H]34)cc2)cc1,111*,1,/,90,104*,-1,103*
O=C(Cc1cccnc1)N1CCCCN2[C@@H](CO)[C@@H](c3ccc(/C=C/c4ccccc4)cc3)[C@@H]2C1,108*,-1,/,97*,68,7,106*
CCOC(=O)c1[nH]c2ccc(OC)cc2c1C(SCC(=O)O)c1ccc(C(F)(F)F)cc1 (stereo not given),/,/,7,/,/,/,/
O=C(Cc1cccnc1)N1CCCCN2[C@@H](CO)[C@@H](c3ccc(C#CC4(O)CCCC4)cc3)[C@@H]2C1,61,0,/,/,/,/,/
COc1ccc(-n2nc(C(F)(F)F)cc2-c2ccc(Cl)cc2)cc1,/,/,0,/,/,/,/
C/C=C/c1ccc([C@H]2[C@H](CO)N3CCCCN(C(=O)Cc4cccnc4)C[C@@H]23)cc1,88,0,/,/,/,/,/
c1ccc2sc(C3(N4CCCC4)CCCCC3)cc2c1,/,/,-1,/,/,/,/
CC(C(=O)OC1CC2CCC(C1)N2C)c1ccc(Br)cc1 (stereo not given),/,/,1,/,/,/,/
O=C(Cc1cccnc1)N1CCCCN2[C@H](C1)[C@@H](c1ccc(/C=C/c3ccccc3)cc1)[C@@H]2CO,103*,2,/,105*,100*,48*,105*
C[C@H]1CCCC(=O)CCC/C=C/c2cc(O)cc(O)c2C(=O)O1,/,/,-1,/,/,/,/
C/C=C(/C)C(=O)OC1CCN2CC=C(COC(=O)C(O)(C(C)O)C(C)(C)O)C12 (stereo not given),/,/,0,/,/,/,/
O=C(Cc1ccccc1)N1CCCCN2[C@H](CO)[C@@H](c3ccc(-c4ccccc4)cc3)[C@@H]2C1,31,-1,/,/,/,/,/
O=C(Cc1ccccc1)N1CCCCN2[C@H](C1)[C@@H](c1ccc(C#Cc3ccccc3)cc1)[C@@H]2CO,115*,-1,/,98*,73,?,103*
O=C(Cc1ccccc1)N1CCCCN2[C@H](CO)[C@@H](c3ccc(C#CC4(O)CCCC4)cc3)[C@H]2C1,88,0,/,/,/,/,/
O=C(Cc1ccccn1)N1CCCCN2[C@H](CO)[C@H](c3ccc(C#Cc4ccccc4)cc3)[C@@H]2C1,116*,0,/,109*,70,36*,46*
O=C(Cc1cccnc1)N1CCCCN2[C@H](CO)[C@@H](c3ccc(C#CC4CC4)cc3)[C@@H]2C1,48,/,/,/,/,/,/
CCCN1[C@@H]2c3ccc(-c4ccc(OC)cc4)c(=O)n3C[C@H]1[C@H](CO)[C@H]2C(=O)OC,16,-2,/,/,/,/,/
SMILES,T cruzi growth-1,KDM4C inh,IDH1 R132H inh,T cruzi growth-2,T cruzi growth-3,NIH3T3 tox,NIH3T3 tox 2
CC(C)CC#Cc1ccc([C@@H]2[C@@H](CO)N3CCCCN(C(=O)Cc4ccccn4)C[C@H]23)cc1,88,5,/,/,/,/,/
C=C(C)[C@@H]1C2C(=O)O[C@H]1[C@H]1OC(=O)[C@@]34OC3C[C@]2(O)[C@@]14C (stereo not given in full),/,/,-2,/,/,/,/
O=C(Cc1cccnc1)N1CCCCN2[C@@H](CO)[C@H](c3ccc(C#CC4(O)CCCC4)cc3)[C@@H]2C1,41,1,/,/,/,/,/
CN1CC(C(=O)N[C@]2(C)O[C@@]3(O)[C@@H]4CCCN4C(=O)[C@H](Cc4ccccc4)N3C2=O)C=C2c3cccc4[nH]cc(c34)C[C@H]21 (stereo not given in full),/,/,0,/,/,/,/
CCC(=O)N1[C@@H]2c3ccc(C4=CCCC4)c(=O)n3C[C@H]1[C@H](CO)[C@H]2C(=O)OC,1,1,/,/,/,/,/
O=C(Cc1ccccc1)N1CCCCN2[C@H](C1)[C@H](c1ccc(C#Cc3ccccc3)cc1)[C@@H]2CO,131*,-1,/,104*,57,33,104*
CCCC#Cc1ccc([C@@H]2[C@H](CO)N3CCCCN(C(=O)Cc4ccccn4)C[C@@H]23)cc1,55,-1,/,/,/,/,/
COc1cc(CNCCc2c[nH]c3ccccc23)c([N+](=O)[O-])cc1OC,/,/,0,/,/,/,/
O=C(Cc1cccnc1)N1CCCCN2[C@H](C1)[C@H](c1ccc(C#CC3CCCC3)cc1)[C@@H]2CO,104*,-1,/,90,30,-9,97*
COC(=O)[C@H]1[C@H](CO)[C@H]2Cn3c(ccc(-c4ccc(F)cc4)c3=O)[C@@H]1N2C(=O)c1ccccc1F,0,0,/,/,/,/,/
CN1C[C@@H](NS(=O)(=O)N(C)C)C[C@@H]2c3cccc4c3c(cn4C)C[C@H]21,/,/,0,/,/,/,/
CC(Cc1ccc(O)cc1)NCC(O)c1cc(O)cc(O)c1 (stereo not given),/,/,-1,/,/,/,/
